Assay results: PMC2222990 (The Journal of General Physiology, 1999)

What was measured:
[1] = system: native CNG channels from salamander rod outer segments; assay: Inside-out patches with native CNG channels from rod outer segments; format: biochemical, tiger salamanders (Ambystoma tigrinum); details: 100 μM genistein
[2] = target: T1, bovine rod photoreceptor CNG channel α subunit (Bos taurus, UniProt Q00194); assay: Inside-out patch clamp of rod CNG channels expressed in Xenopus oocytes; format: biochemical; details: for effect on cGMP sensitivity (K 1/2 for cGMP): 10 μM genistein, 10 μM lavendustin A, 25 μM erbstatin
T1 sequence (Q00194 1-690): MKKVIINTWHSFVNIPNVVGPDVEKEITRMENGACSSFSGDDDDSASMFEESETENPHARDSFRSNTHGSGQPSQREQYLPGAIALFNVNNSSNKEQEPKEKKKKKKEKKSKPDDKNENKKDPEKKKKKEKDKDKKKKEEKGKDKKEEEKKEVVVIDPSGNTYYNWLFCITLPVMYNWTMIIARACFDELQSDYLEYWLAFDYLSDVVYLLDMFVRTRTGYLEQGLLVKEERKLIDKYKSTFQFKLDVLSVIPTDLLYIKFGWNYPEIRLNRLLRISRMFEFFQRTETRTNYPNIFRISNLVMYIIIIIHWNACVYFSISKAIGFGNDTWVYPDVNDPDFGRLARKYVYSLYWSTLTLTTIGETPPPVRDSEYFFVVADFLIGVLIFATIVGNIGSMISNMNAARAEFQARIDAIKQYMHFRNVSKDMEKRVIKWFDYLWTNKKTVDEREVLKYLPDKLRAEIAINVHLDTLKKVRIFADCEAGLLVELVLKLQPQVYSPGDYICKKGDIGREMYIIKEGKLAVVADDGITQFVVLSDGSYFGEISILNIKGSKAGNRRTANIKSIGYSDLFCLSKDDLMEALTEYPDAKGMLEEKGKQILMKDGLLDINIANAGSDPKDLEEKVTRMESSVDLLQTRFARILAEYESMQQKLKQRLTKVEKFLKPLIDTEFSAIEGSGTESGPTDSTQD
Summary of the method: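 Inside-out patches from Xenopus oocytes 2–7 d after injection (vitelline membrane removed), 21–24°C, held at −75 mV. Pipette/bath solution: 115 mM NaCl, 5 mM EGTA, 1 mM EDTA, 10 mM HEPES, pH 7.5. Test compound preapplied 1 min to closed channels (±100 μM erbstatin) at 1 or 10 min after excision, or applied at steady state; then 2 mM cGMP. Currents normalized to Imax; Ki, Hill coefficient and cGMP K1/2 (4–5 cGMP levels) fitted to Hill equation; mean ± SEM.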

[3] = target: T2, rat olfactory CNG channels (Rattus norvegicus, UniProt Q00195); format: biochemical; details: n = 10 patches
T2 sequence (Q00195 1-664): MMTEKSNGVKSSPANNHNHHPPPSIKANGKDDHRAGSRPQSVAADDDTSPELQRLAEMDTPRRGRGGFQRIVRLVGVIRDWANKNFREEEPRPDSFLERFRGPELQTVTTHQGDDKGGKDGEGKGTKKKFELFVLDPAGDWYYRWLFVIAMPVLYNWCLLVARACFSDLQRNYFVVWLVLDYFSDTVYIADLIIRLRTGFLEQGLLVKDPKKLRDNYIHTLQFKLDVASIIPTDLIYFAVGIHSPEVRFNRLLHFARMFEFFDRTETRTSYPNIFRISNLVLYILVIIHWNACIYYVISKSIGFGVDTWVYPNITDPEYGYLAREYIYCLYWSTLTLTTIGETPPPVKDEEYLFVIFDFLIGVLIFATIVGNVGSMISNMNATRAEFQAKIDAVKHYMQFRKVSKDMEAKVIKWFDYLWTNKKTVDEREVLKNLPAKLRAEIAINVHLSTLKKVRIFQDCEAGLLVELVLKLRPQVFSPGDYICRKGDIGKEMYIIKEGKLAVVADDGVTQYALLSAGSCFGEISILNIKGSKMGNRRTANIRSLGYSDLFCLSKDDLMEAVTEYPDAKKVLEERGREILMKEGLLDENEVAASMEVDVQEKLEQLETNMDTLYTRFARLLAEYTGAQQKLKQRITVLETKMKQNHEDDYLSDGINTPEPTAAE

rod CNG channel = details: ref Fodor et al., 1997a; cited from earlier work
[4] = 100 μM genistein, preexposure 1 min, 2 mM cGMP

With `O=c1c(-c2ccc(O)cc2)coc2cc(O)cc(O)c12` [genistein] the “effect on cGMP-activated current of native channels” value [1] was “reduced the magnitude of the cGMP-activated current and slowed the activation kinetics”, the “time course of inhibition” value [2] was greater than 30 s and the “residual current, % of maximal CNG current” value ([2]; 100 μM genistein with 100 μM erbstatin present) was 20%. The “residual current (fraction of total current with normal rapid activation)” value [2, 4] was 4.5%, the “steady state current elicited by cGMP” value [2, 4] was 40 % of control and the “residual current, % of maximal CNG current” value ([2]; 100 μM genistein, without erbstatin) was less than 5%. The “voltage dependence of inhibition” value ([2]; 100 μM genistein, saturating cGMP) was “voltage-independent”, the “time constant of slow current activation by cGMP” value ([2]; 100 μM genistein, single exponential fit) was 10.6 s and the Ki ([2]; K i for genistein inhibition of CNG current activation by cGMP, in the presence of 1 mM ATP) was 10.6 ± 1.3 µM. For the same compound, the Ki ([2]; apparent affinity of genistein for the rod channel, closed to activated channels) was 5 to 80 µM, the “K i values at 1 versus 10 min after patch excision” value ([2]; closed channels, residual current) was “do not differ” and the “extent of inhibition of steady state (fully activated) CNG current” value ([2]; high genistein concentrations (e.g., 1 mM)) was “incomplete”. The “Hill coefficient for genistein inhibition” value ([2]; in the absence of ATP) was 1.9 ± 0.2, the “effect on cGMP sensitivity (K 1/2 for cGMP)” value (“effect on cGMP sensitivity” below) ([2]; in the absence of ATP) was “no effect” and the “Hill coefficient for genistein inhibition” value ([2]; in the presence of ATP) was 2.0 ± 0.2. The “effect on cGMP sensitivity” value ([2]; in the presence of ATP) was “increase in cGMP sensitivity”, the inhibition at 100 µM ([2]; read-out: inhibition of closed channels, 100 μM genistein, without erbstatin) was greater than 95% and the “extent of inhibition of closed channels” value ([2]; saturating genistein (>100 μM)) was “complete inhibition”. The “time constant of inhibition of closed CNG channels” value ([2]; single exponential fit, data not shown) was 8.9 s, the “time required to recover from genistein inhibition” value ([2]; unpublished observations) was greater than 60 s and the “effect on rat olfactory CNG channels” value [3] was “no effect”.

In the case of `CCCCNc1ccc(C(=O)OCCN(C)C)cc1` [tetracaine], the time of block (rod CNG channel) is listed as less than 100 ms.

In the case of `O=CN/C=C/c1cc(O)ccc1O` [erbstatin], the “effect on cGMP sensitivity” value ([2]; in the presence of ATP) is reported as “increase in cGMP sensitivity”.

In the case of `O=C(O)c1cc(N(Cc2ccccc2O)Cc2cc(O)ccc2O)ccc1O` [lavendustin A], the “effect on cGMP sensitivity” value ([2]; in the presence of ATP) is reported as “increase in cGMP sensitivity”.

For `O=c1c(-c2ccc(O)cc2)coc2cc(O)ccc12` [daidzein], the “effect on rod CNG channels (maximal current)” value ([2]; saturating cGMP) was “no effect” and the “effect on rat olfactory CNG channels” value [3] was “no effect”.
